ChEMBL document CHEMBL1250450, “Well-defined regions of the Plasmodium falciparum reticulocyte binding protein homologue 4 mediate interaction with red blood cell membrane” (J Med Chem, 2010)
Residues, ends and D or L forms follow the SMILES beside them.

Species: Homo sapiens
Assay: Binding affinity to RBC membrane receptor in human RBC assessed as specific binding activity measured as ratio of specifically bound peptide/added peptide by gamma counter
Method in brief: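 1 × 10^8 healthy-donor RBCs incubated in triplicate with four rising concentrations of 125I-peptide (0-560 nM), with or without unlabeled peptide, then washed in HBS (pH 7.4) and gamma-counted. Specific binding (total minus nonspecific) plotted against added peptide; the slope is the specific binding activity. The HABP cutoff is ≥2%.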

Activity	Compound
< 2%	H-KYNLPQERIIKNYNHNGINN-OH
< 2%	H-FMQNETFKKNIDDKIKEMNNY-OH
< 2%	CC[C@H](C)[C@H](NC(=O)[C@H](CC(N)=O)NC(=O)[C@H](CCCCN)NC(=O)[C@H](CCC(=O)O)NC(=O)[C@H](CC(N)=O)NC(=O)[C@@H](NC(=O)[C@H](Cc1cnc[nH]1)NC(=O)[C@H](CCC(=O)O)NC(=O)[C@H](CC(N)=O)NC(=O)[C@H](CC(N)=O)NC(=O)[C@@H](NC(=O)[C@H](CC(N)=O)NC(=O)[C@H](CC(N)=O)NC(=O)[C@H](CCC(=O)O)NC(=O)[C@H](CC(N)=O)NC(=O)[C@@H](NC(=O)[C@H](Cc1cnc[nH]1)NC(=O)[C@H](CCC(=O)O)NC(=O)[C@H](CC(N)=O)NC(=O)[C@@H](N)CC(N)=O)[C@H](C)O)[C@@H](C)CC)[C@H](C)O)C(=O)N[C@@H](Cc1ccc(O)cc1)C(=O)O
< 2%	H-KEIKKVLPQLYIPKNEQEYI-OH
< 2%	H-IQERNQNNQIVKELKYNKQI-OH
< 2%	H-IQNHKNKQETKLNTTTIQELY-OH
< 2%	H-NGQKLKTDIILNSFVQINSSY-OH
> 2%	H-MLETTKEQILLLWNNKKISQY-OH
< 2%	H-EDEDENENEVENENEDFNDIY-OH
< 2%	H-NYEHPNNYQQKNDEKISLQH-OH
< 2%	H-NNLKDNIQININNIKSIIRNY-OH
< 2%	H-PPNSPFRSYYDKNLNKDINE-OH
< 2%	CC[C@H](C)[C@H](NC(=O)[C@@H](NC(=O)[C@H](CCCNC(=N)N)NC(=O)[C@H](CCC(N)=O)NC(=O)[C@H](CO)NC(=O)[C@@H](NC(=O)[C@H](CC(N)=O)NC(=O)[C@@H](NC(=O)[C@@H](NC(=O)[C@@H](N)CCCCN)[C@@H](C)O)[C@@H](C)CC)[C@H](C)O)[C@@H](C)O)C(=O)N[C@@H](CC(=O)O)C(=O)N[C@@H](CC(=O)O)C(=O)N[C@@H](CO)C(=O)N[C@@H](CC(N)=O)C(=O)N[C@@H](CCSC)C(=O)N[C@@H](CC(=O)O)C(=O)N[C@@H](CCCNC(=N)N)C(=O)N[C@@H](CC(N)=O)C(=O)N[C@@H](CC(N)=O)C(=O)N[C@@H](CCCNC(=N)N)C(=O)N[C@@H](Cc1ccc(O)cc1)C(=O)O
< 2%	H-NISQNYNNHSLSFVHSINNH-OH
< 2%	H-HIKQILINYIQECKPIQNIS-OH
< 2%	H-TCHSIQTLLNNLISSKIIFKY-OH
< 2%	H-NNEHANEKNIYNEHTNENNI-OH
< 2%	H-LNIKDKDEKKRKNDNLINNY-OH
< 2%	H-FDQINQKYDDLTKNINQMND-OH
< 2%	H-LQLLKDIKEIQTKQIDTKINY-OH
< 2%	H-IIKNITSIYYKINILNILII-OH
< 2%	H-IFQKEFSEADNAHSEEKEEY-OH
< 2%	H-NHVELYIKNFQKNKIQIHKN-OH
< 2%	CC[C@H](C)[C@H](NC(=O)[C@H](Cc1ccc(O)cc1)NC(=O)[C@H](CCC(=O)O)NC(=O)[C@H](CC(N)=O)NC(=O)[C@@H](NC(=O)[C@H](CCCCN)NC(=O)[C@@H](N)CCCCN)C(C)C)C(=O)N[C@@H](CC(N)=O)C(=O)N[C@@H](CC(N)=O)C(=O)N[C@@H](CO)C(=O)N[C@@H](CC(=O)O)C(=O)N[C@@H](CS)C(=O)N[C@@H](Cc1cnc[nH]1)C(=O)N[C@@H](CC(C)C)C(=O)N[C@H](C(=O)N[C@@H](CS)C(=O)N[C@@H](CO)C(=O)N[C@@H](CCCCN)C(=O)N[C@@H](Cc1ccc(O)cc1)C(=O)N[C@@H](CCCCN)C(=O)O)[C@@H](C)O (H-KKVNEYINNSDCHLTCSKYK-OH)
< 2%	H-YNNNHDKQNEHKYNQGKSSG-OH

Activity	Compound
< 2%	H-IRKIYDIETIYQNDLHNIEE-OH
< 2%	H-DYSLLKLSYNKNQDIYKNIQ-OH
< 2%	H-QENITTFENQYKDLIIKMNH-OH
< 2%	H-QFYINEKNYNNNHDDHNDDH-OH
< 2%	H-KANLQDRDIKYIVQNNDANN-OH
< 2%	H-TFNMYYNDIQQIKIKINQNE-OH
< 2%	H-LPVYFDEVEDEVEDEVEDED-OH
< 2%	H-EKIGLRQMENRLKGKYEEIK-OH
< 2%	H-ELIPITQQIQTKMYTTNNIE-OH
< 2%	H-DDNFIEYNILNADPDLRSHF-OH
< 2%	H-YTTFKYLQTLNKSLYDSIYK-OH
< 2%	H-HKINNYSHNIEDLINQLQHK-OH
< 2%	CC[C@H](C)[C@H](NC(=O)[C@H](Cc1ccccc1)NC(=O)[C@H](Cc1ccccc1)NC(=O)[C@H](Cc1ccccc1)NC(=O)[C@H](C)NC(=O)[C@@H](NC(=O)[C@H](CO)NC(=O)[C@H](CO)NC(=O)[C@@H](N)CS)[C@H](C)O)C(=O)N[C@@H](CCCCN)C(=O)N[C@@H](CC(N)=O)C(=O)N[C@@H](CO)C(=O)N[C@@H](CC(N)=O)C(=O)N[C@@H](CCC(=O)O)C(=O)N1CCC[C@H]1C(=O)N[C@@H](Cc1cnc[nH]1)C(=O)N[C@@H](Cc1cnc[nH]1)C(=O)N[C@H](C(=O)N[C@@H](Cc1ccccc1)C(=O)N[C@@H](CC(N)=O)C(=O)N[C@@H](Cc1ccc(O)cc1)C(=O)O)[C@@H](C)CC
< 2%	H-KIHTLEELKILTQEINDKNVY-OH
< 2%	H-DIENIIKQNEHTESYKNLDT-OH
< 2%	H-IQHYQTKFNINTNTKQLQQL-OH
< 2%	H-YNTSSQQKNNLHTNNNSNSR-OH
< 2%	H-QEFNKKIQHFKEETQIMIWKY-OH
< 2%	H-INNLMIISFDKNKSSDLMLQY-OH
< 2%	CC[C@H](C)[C@H](NC(=O)[C@H](CCC(N)=O)NC(=O)[C@H](CCC(N)=O)NC(=O)[C@H](CO)NC(=O)[C@H](Cc1ccc(O)cc1)NC(=O)[C@H](CC(N)=O)NC(=O)[C@@H](NC(=O)[C@H](CC(N)=O)NC(=O)[C@H](Cc1cnc[nH]1)NC(=O)[C@@H](NC(=O)[C@H](Cc1ccccc1)NC(=O)[C@@H](NC(=O)[C@H](CC(=O)O)NC(=O)[C@@H](N)CO)C(C)C)[C@H](C)O)[C@@H](C)CC)C(=O)N[C@@H](CC(C)C)C(=O)N[C@@H](CC(N)=O)C(=O)N[C@@H](Cc1ccc(O)cc1)C(=O)N[C@@H](CO)C(=O)N[C@@H](CCC(N)=O)C(=O)N[C@@H](C)C(=O)O
< 2%	H-CIKQTYNNNKSIESLKLKIN-OH
< 2%	H-NLTNSTQEYINQIKAIPTNL-OH
< 2%	CC[C@H](C)[C@H](NC(=O)[C@H](Cc1ccc(O)cc1)NC(=O)[C@H](CCC(=O)O)NC(=O)[C@H](Cc1ccc(O)cc1)NC(=O)[C@H](CCC(=O)O)NC(=O)[C@H](CCCCN)NC(=O)[C@H](C)NC(=O)[C@H](C)NC(=O)[C@H](CC(N)=O)NC(=O)[C@@H](NC(=O)[C@H](C)NC(=O)[C@H](CC(N)=O)NC(=O)[C@H](CC(N)=O)NC(=O)[C@H](CO)NC(=O)[C@H](CC(N)=O)NC(=O)[C@H](NC(=O)[C@@H](N)Cc1ccccc1)[C@@H](C)CC)C(C)C)C(=O)N[C@H](C(=O)N[C@@H](CCCCN)C(=O)N[C@@H](Cc1ccc(O)cc1)C(=O)O)[C@@H](C)CC
< 2%	H-EKGKRGTSRNNNIHTNENNIY-OH
< 2%	H-ITLLVSRKQLIYIEYIYFIN-OH

Compound	Activity
H-KINNNLKDITHIVINDNNTLY-OH	< 2%
